# Compounds with a hit are over-represented: about 3% of the library has one in this group of screens.
# B2AR ag – beta2AR agonists driving receptor internalization, primary screen, cell-based, FAP fluorogen, flow cytometry; hit rate 0.43% among 340,000; AID 504454, 2011; Beta-2 adrenergic receptor (Homo sapiens), P07550; response, % (no concentration beside the values); Am2.2-beta2AR cells;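 active = response above a set limit, near 3 SD of response in nonfluorescent compounds, cut at about 42% in these data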
# ABHD5-PLIN5 inh – ABHD5-PLIN5 interaction inhibitors, primary screen, cell lysate, split luciferase complementation, luminescence; Split G. princeps luciferase complementation, 4 h; Perilipin-5 (Homo sapiens) + 1-acylglycerol-3-phosphate O-acyltransferase ABHD5 (Homo …; inhibition, % at 4 µM; hit rate 0.78% among 360,000; AID 602281, 2012;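 active = inhibition above the mean inhibition across every tested compound plus 3 SD, cut at about 22% in these data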;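 also: 0% = DMSO only wells and the 100% control is not disclosed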
# Target sequence (Q00G26 whole entry, looked up): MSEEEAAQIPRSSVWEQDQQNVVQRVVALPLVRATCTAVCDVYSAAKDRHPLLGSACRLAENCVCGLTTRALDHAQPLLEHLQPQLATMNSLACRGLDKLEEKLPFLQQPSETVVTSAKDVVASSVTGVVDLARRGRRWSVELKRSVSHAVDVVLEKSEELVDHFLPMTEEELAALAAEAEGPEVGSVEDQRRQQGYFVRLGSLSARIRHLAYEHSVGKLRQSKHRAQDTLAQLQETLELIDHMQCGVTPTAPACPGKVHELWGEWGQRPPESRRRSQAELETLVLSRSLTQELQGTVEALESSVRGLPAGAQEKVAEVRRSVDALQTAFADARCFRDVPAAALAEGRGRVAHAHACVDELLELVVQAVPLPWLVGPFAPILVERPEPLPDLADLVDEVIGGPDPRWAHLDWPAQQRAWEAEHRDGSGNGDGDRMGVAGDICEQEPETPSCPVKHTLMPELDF
# Target sequence (Q8WTS1 whole entry, looked up): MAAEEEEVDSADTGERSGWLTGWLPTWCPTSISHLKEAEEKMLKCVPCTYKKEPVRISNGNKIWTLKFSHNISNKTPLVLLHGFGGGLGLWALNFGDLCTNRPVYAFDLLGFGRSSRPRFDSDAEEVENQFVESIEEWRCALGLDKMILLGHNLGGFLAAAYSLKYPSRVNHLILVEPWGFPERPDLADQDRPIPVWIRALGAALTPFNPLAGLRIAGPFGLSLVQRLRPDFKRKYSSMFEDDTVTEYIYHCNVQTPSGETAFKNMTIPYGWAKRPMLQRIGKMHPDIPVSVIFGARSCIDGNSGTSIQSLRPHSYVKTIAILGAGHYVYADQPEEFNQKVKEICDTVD
# MC4R ag barr – MC4R agonists recruiting beta-arrestin, primary screen, cell-based, luminescence, agonist arm of biased-ligand search | U2OS MC4R beta-arrestin complementation; percent of melanotan II response, DMSO zero | AID 540308, 2011 | Melanocortin receptor 4 (Homo sapiens), P32245 | activation, % at 8.9 µM | hit rate 0.98% among 360,000;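 active = activation above a per-plate cutoff, the mean activation of sample wells on that plate plus 3 SD, cut at about 8% in these data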
# PfGluPho inh – PfG6PD enzyme inhibitors, primary screen, biochemical, fluorescence intensity, uHTS; AID 504690, 2011; PfGluPho enzyme, NADPH resazurin-diaphorase fluorescence; glucose-6-phosphate dehydrogenase-6-phosphogluconolactonase (Plasmodium falciparum 3D7); hit rate 0.78% among 350,000; inhibition, % at 20 µM;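 active = inhibition reaching at least a set limit at 20 µM in the primary screen, cut at about 59% in these data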;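 also: 0% = DMSO wells with substrate and 100% = DMSO wells lacking glucose-6-phosphate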
# MC4R antagonist – MC4R antagonists of cAMP signaling, primary screen, cell-based, TR-FRET, antagonist arm of biased-ligand search; hit rate 0.48% among 360,000; MC4R-expressing cells, MTII-stimulated cAMP, LANCE TR-FRET; inhibition, % at 6.5 µM;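 active = inhibition above its plate's cutoff, the mean of tested wells on that plate plus 3 SD, cut at about 29% in these data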;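 also: 0% = Melanotan II alone and 100% = Melanotan II plus saturating MCL0020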
#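 Assay system: U2OS cells stably expressing human melanocortin 4 receptor (MC4R) / Dosing: 6.5 µM / Timing: compound 30 min, challenge 1 h, detection 1 h / Measured by: Eu-cAMP/anti-cAMP TR-FRET, emission 671 nm / Replicates: singlicate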
# MC4R barr ag – MC4R beta-arrestin agonists, retest, confirmation, cell-based, luminescence, U2OS; shares compounds with MC4R ag barr; U2OS MC4R beta-arrestin recruitment; scaled DMSO 0%, Melanotan II 100%; activation, % at 8.9 µM; hit rate 31% among 2,400; AID 602192, 2012;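 active = mean activation across replicates above the hit cutoff set in the earlier primary screen, cut at about 8% in these data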
# MOR-DOR barr ag – agonists of MOR-DOR heterodimerization, counter-screen for MC4R biased agonist project, cell-based, luminescence. activation, % at 9.2 µM. hit rate 5.8% among 2,400. AID 602194, 2012. U2OS PathHunter beta-arrestin, beta-gal luminescence; percent of deltorphin B response, DMSO zero. shares compounds with MC4R ag barr;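 active = mean activation across replicates exceeds the hit threshold derived in the earlier primary screen, cut at about 18% in these data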;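 also: 100% = deltorphin B at 0.9 µM final and 0% = DMSO alone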
# * hit, by the source's call; . = no result shown; ! = repeats disagree.
SMILES,B2AR ag,ABHD5-PLIN5 inh,MC4R ag barr,PfGluPho inh,MC4R antagonist,MC4R barr ag,MOR-DOR barr ag
Cc1ccc(-c2cc(-c3ccccc3)c3c(N)c(S(C)(=O)=O)sc3n2)cc1,2,6,-3,9,-14,.,.
Cc1ccc(/C=C/C(=O)Nc2cccnc2)o1,1,21,2,52,-12,.,.
O=C(/C=C/c1ccc(Br)cc1)N1CCN(c2cccc(C(F)(F)F)c2)CC1,-4,-10,14*,21,11,-3,5
CC1CCc2sc(C(=O)OCC(=O)NCc3ccc(F)cc3)cc2C1 (configuration not stated),15,6,13*,-22,-24,2,4
Cc1cc(C)n(C(=O)N(c2ccccc2)c2ccccc2)n1,16,5,0,-3,7,.,.
NC(=O)CC(NC(=O)c1ccc(Br)cc1)c1ccc(NCCc2ccc(F)cc2)c([N+](=O)[O-])c1 (configuration not stated),-9,-3,13*,-43,3,-1,3
COc1ccc(NC(=O)Cn2cnc3c(cnn3-c3ccc(C)c(C)c3)c2=O)c(OC)c1,-6,3,12*,1,0,15*,7
CC1CCCN(CC(=O)Nc2ccc(S(=O)(=O)N3C(C)CCCC3C)cc2)C1 (configuration not stated),.,-5,1,14,-2,.,.
O=C(c1ccccc1Cl)N1CCN(c2ccccn2)CC1,1,-2,-1,8,0,.,.
COC(=O)c1ccc(C(=O)OC)c(NC(=O)CN2CCN(c3ccccc3)CC2)c1,-7,2,15*,1,-3,14*,14
CC(=O)C[C@@H](O)CC(=O)[C@@H]1OC(=O)CCCCCc2ccccc21,-6,-7,-1,3,-4,.,.
CCOC(=O)CCCCCC(=O)Nc1ccc2c(c1)C(=O)N([C@H](C)CO)C[C@H](C)[C@@H](CN(C)C(=O)Nc1ccccc1)OCCCC[C@@H](C)O2,.,-4,0,14,3,.,.
O=C(Nc1cccc(-c2nc3ncccc3o2)c1)c1sc2ccccc2c1Cl,30,-3,0,16,-11,.,.
O=C(NCc1ccco1)c1cc(-c2ccc3c(c2)OCO3)on1,-3,9,12*,-12,4,6,5
CC(NC(C(=O)c1ccccc1)c1ccccc1)c1ccccc1 (configuration not stated),5,9,12*,-6,15,0,6
COc1ccc(Cn2c(C)nc3c(c2=O)c2nc4ccccc4nc2n3Cc2ccco2)cc1,12,33*,11*,36,19,-3,2
COc1ccc(Cl)cc1Cn1c(C)c(C(=O)NCc2cccc(Cl)c2)sc1=O,.,-8,2,.,25,.,.
COc1ccc(NC(=O)COC(=O)c2cc(C)oc2C)c([N+](=O)[O-])c1,-7,6,23*,0,8,3,11
O=C(COC(=O)c1nc(Cl)ccc1Cl)c1ccc[nH]1,4,3,5,-9,19,.,.
Cc1ccsc1-c1cc2nc(Nc3ccc(F)cc3)n(C)c(=O)c2s1,.,-1,2,.,5,.,.
COc1cc(C)c(Cl)cc1S(=O)(=O)NCc1ccccn1,-6,-6,-1,10,0,.,.
O=C(CCN1C(=O)/C(=C\c2ccccc2)SC1=S)NNC(=O)c1cccnc1,-1,4,21*,-21,1,5,1
C/C(=N/NC(=O)Nc1ccccc1)c1ccc(C)cc1,13,9,11*,-2,2,-1,3
CCCCN1C(=O)C(CC(=O)NCc2ccco2)CC(C(=O)N2CCCCCC2)=C1C (configuration not stated),.,5,.,.,.,.,.
COc1ccc(NC(=O)COC(=O)c2cc(SC)ccc2Cl)c(OC)c1,4,7,22*,-14,7,9.1*,12
SMILES,B2AR ag,ABHD5-PLIN5 inh,MC4R ag barr,PfGluPho inh,MC4R antagonist,MC4R barr ag,MOR-DOR barr ag
Cc1ccc(NC(=O)C2(C)CCN2C(=O)Cc2cc(F)ccc2F)cc1 (configuration not stated),.,2,-1,.,0,.,.
O=C(CCN1C(=O)/C(=C\c2ccccc2)SC1=S)NNC(=O)c1ccccc1O,-5,-7,10*,-45,-2,3,3
CC(=O)Nc1cc(-c2cccnc2)cn2c(-c3ccc(F)cc3)cnc12,.,4,42*,.,12,44*,0
COc1ccccc1-c1cc(NC(C)=O)c2ncc(-c3cccc(C(C)=O)c3)n2c1,.,6,11*,.,-17,18*,4
CC(C)C[C@H](NC(=O)CC[C@H]1O[C@@H](n2ccc(=O)[nH]c2=O)[C@H](O)[C@@H]1O)C(=O)O,.,-7,.,.,.,.,.
CCOc1cc(/C=C/C(=O)c2ccc(C)cc2)ccc1OCC(=O)N(C)C,23,7,-1,4,3,.,.
CNC(=S)N(CCCN(C)C)Cc1cc2cc3c(cc2[nH]c1=O)OCCO3,-4,-6,0,9,4,.,.
O=C(O)c1ccc(C(=O)C(=O)c2ccccc2)cc1,4,3,2,-34,-1,.,.
O=C(COc1ccccc1)Nc1nnc(COc2ccccc2)s1,5,-4,9.9*,-8,2,-5,3
CCN1CCN(Cc2ccc(NC(=O)c3ccc(C)c(NC(=O)c4c[nH]c5cc(C(F)(F)F)ccc5c4=O)c3)cc2C(F)(F)F)CC1,41,12,12*!,-36,-2,5,78*
Cc1ccc(S(=O)(=O)N2CCOCC2)cc1C(=O)OCC(=O)NCc1ccccc1,0,-6,-2,-2,-5,.,.
O=c1[nH][nH]c2c1C(c1ccc(F)cc1)OC(CCc1ccccc1)C2 (configuration not stated),.,-2,.,.,.,.,.
CCOc1ccc2nc(SCC(=O)c3ccc(C)s3)sc2c1,0,1,2,39,-1,.,.
CC(C)c1ccc(NC(=S)NCc2ccc3c(c2)OCO3)cc1,12,-10,12*,13,9,1,6
Cc1ccsc1C(=O)Nc1ccc(OCc2ccccc2)cc1,0,-2,9.7*,10,15,0,3

# Screening results from PubChem.
